Test results published in article PMC11377146 (International Journal for Parasitology: Drugs and Drug …, 2024).
Values joined by “and” are separate entries in the source; they are usually repeats but may differ in a detail not shown here. Equal entries are not always repeated.

Legend:
Cytotoxicity = format: cell-based; conditions: human, Caco-2 cells
How it was run: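 Caco-2 cells grown 24 h in EMEM + 10% FBS, 37 °C, 5% CO2. Test compound (10 ng/ml–100 μg/ml, in EMEM with 0.5% DMSO) applied for 24 h. MTT (5 mg/ml stock) added for 4 h, formazan dissolved in 4 mM HCl/0.1% Nonidet P-40 in isopropanol. A590 read, 620 nm reference. Viability relative to untreated wells; CC50 from curve fit.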

[1] = system: G. duodenalis trophozoite stage; assay: In vitro antigiardial assay; format: cell-based; conditions: Giardia duodenalis, 48 h, G. duodenalis trophozoites
How it was run: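 Log-phase trophozoites grown in modified TYI-S-33 at 37 °C, harvested by chilling on ice, counted. DMSO stocks diluted two-fold serially; 2 × 10^5 trophozoites/well; metronidazole positive control. Incubated 48 h at 37 °C, anaerobic. BacTiter-Glo added, 20 min at 37 °C, luminescence read. Survival = medium-blank-corrected signal vs untreated; triplicates. SI = Caco-2 CC50 / IC50.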

3D7 parasite line = conditions: ref Whittell et al., 2011; cited from earlier work

IC50 [1]	SMILES	CC50 at 24 h (Cytotoxicity)	IC50 (3D7 parasite line)
2.01 µg/mL and 11.7 µM	Cc1ncc([N+](=O)[O-])n1CCO [Metronidazole, metronidazole]	> 100 µg/mL and > 100 µM	
	Cn1cc2c3ccccc3nc-2c2ccccc21 [isocryptolepine, Isocryptolepine]		665 nM
